{"data": "Results of several laboratories", "EPHX2": "Bifunctional epoxide hydrolase 2 (EPHX2, Homo sapiens, UniProt P34913)", "Dhodh": "Dihydroorotate dehydrogenase (quinone), mitochondrial (Dhodh, Mus musculus, UniProt O35435)", "ESR2": "Estrogen receptor beta (ESR2, Homo sapiens, UniProt Q92731)", "note": "Lines come from different studies, so protocols differ."}
{"SMILES": "C=CCN=C=S", "target": "EPHX2", "assay": "enzyme activity, inhibitor, fluorescence", "quantity": "IC50", "result": "11.6 µM"}
{"SMILES": "O=c1c(O)c(-c2ccc(O)c(O)c2)oc2cc(O)ccc12", "target": "Dual specificity mitogen-activated protein kinase kinase 4 (MAP2K4, Homo sapiens, UniProt P45985)", "assay": "enzyme activity, inhibitor, ADP detection", "quantity": "IC50", "result": "2.9 µM"}
{"SMILES": "N[C@@H](Cc1ccccc1)C(=O)O", "target": "Intestinal-type alkaline phosphatase (ALPI, Bos taurus, UniProt P19111)", "assay": "enzyme activity, inhibitor", "quantity": "IC50", "result": "78.4 µM"}
{"SMILES": "Cn1nc2c(=O)n(C3CC3)ncc2c1[C@](O)(c1cnc(C(F)(F)F)c(Cl)c1)C(F)(F)F", "target": "Dhodh", "assay": "enzyme activity, inhibitor, absorbance", "quantity": "IC50", "result": "> 30 µM"}
{"SMILES": "C[C@H]1CCC[C@@]2(C)CCCC[C@]12O", "target": "OR11A1 (Homo sapiens, UniProt Q9GZK7)", "assay": "cAMP, agonist, luciferase", "quantity": "EC50", "result": "28 µM"}
{"SMILES": "C[C@@H]1O[C@@H](O[C@@H]2[C@@H](O)[C@H](OCCc3ccc(O)c(O)c3)O[C@H](CO)[C@H]2OC(=O)/C=C/c2ccc(O)c(O)c2)[C@H](O)[C@H](O)[C@H]1O", "target": "Aldo-keto reductase family 1 member B1 (AKR1B1, Homo sapiens, UniProt P15121)", "assay": "enzyme activity, inhibitor", "quantity": "IC50", "result": "1.17 µM"}
{"SMILES": "O=C(Nc1ccc(-c2ccc3ncccc3c2)cc1)C1CCN(S(=O)(=O)c2ccccc2Cl)CC1", "target": "EPHX2", "assay": "enzyme activity, inhibitor, fluorescence", "quantity": "IC50", "result": "0.0054 µM"}
{"SMILES": "O=C1CC[C@H](N2Cc3cc(N4CCN(CC5CCN(c6ccc([C@@H]7c8ccc(O)cc8CC[C@@H]7c7ccccc7)cc6)CC5)CC4)ccc3C2=O)C(=O)N1", "target": "ESR2", "assay": "ligand displacement, radioligand", "quantity": "IC50", "result": "0.005 µM"}
{"SMILES": "CC[C@@](N)(c1cnc(C(F)(F)F)c(Cl)c1)c1c2ncn(C3CC3)c(=O)c2nn1C", "target": "Dhodh", "assay": "enzyme activity, inhibitor, absorbance", "quantity": "IC50", "result": "6.7 µM"}
{"SMILES": "C[S+]([O-])CCCCN=C=S (stereo not drawn)", "target": "EPHX2", "assay": "enzyme activity, inhibitor, fluorescence", "quantity": "IC50", "result": "3.65 µM"}
{"SMILES": "O=C(Nc1ccc(-c2cccc3ncccc23)cc1)C1CCN(S(=O)(=O)c2ccccc2Cl)CC1", "target": "EPHX2", "assay": "enzyme activity, inhibitor, fluorescence", "quantity": "IC50", "result": "0.0017 µM"}
{"SMILES": "Oc1ccc2c3c(cnc2c1)-c1ccc(C(F)(F)F)cc1O[C@@H]3c1ccc(OCCN2CC(CF)C2)cc1", "target": "ESR2", "assay": "ligand displacement, radioligand", "quantity": "Ki", "result": "0.00011 µM"}
